Measured values published in ChEMBL document CHEMBL1132225, “Novel antidiabetic and hypolipidemic agents. 3. Benzofuran-containing thiazolidinediones” (J Med Chem, 1999).
Where “and” joins values, the source holds several entries; their conditions need not be identical. Identical values can stand only once. Calls of active or inactive are those of the source. The calls are words filed in the database; no cut-off is given here.

What was measured:
[1] = Pharmacokinetic Parameter, half life period measured in Female Wistar Rats at 100 mg/kg by po administration; assay type: ADME, organism-based; parameters: dose 100 mg/kg, route oral; details: rat, in vivo
[2] = Pharmacokinetic Parameter, Tmax is the time at which maximum concentration (Cmax) is reached in Female Wistar Rats at 100 mg/kg by po administration; assay type: ADME, organism-based; parameters: dose 100 mg/kg, route oral; details: rat, in vivo
[3] = Pharmacokinetic Parameter, AUC (0-infinity) is the area under the plasma concentration versus time curve extrapolated to infinity in Female Wistar Rats at 100 mg/kg by po administration; assay type: ADME, organism-based; parameters: time infinity, dose 100 mg/kg, route oral; details: rat, read-out: AUC 0-infinity
[4] = Pharmacokinetic Parameter, AUC (0-t) is the area under the plasma concentration versus time curve in Female Wistar Rats at 100 mg/kg by po administration; assay type: ADME, organism-based; parameters: dose 100 mg/kg, route oral; details: rat
[5] = Pharmacokinetic Parameter, Cmax is observed maximum plasma concentration in Female Wistar Rats at 100 mg/kg by po administration; assay type: ADME, organism-based; parameters: dose 100 mg/kg, route oral; details: rat
[6] = organism: Rattus norvegicus; test: The AUC(0-infinity) values in female wistar rats.; assay type: ADME, organism-based; parameters: time infinity; details: in vivo
[7] = organism: Rattus norvegicus; test: The AUC(0-t)values in female wistar rats.; assay type: ADME, organism-based; details: in vivo
[8] = Pharmacokinetic Parameter, Kel is elimination rate constant in Female Wistar Rats at 100 mg/kg by po administration; assay type: ADME, organism-based; parameters: dose 100 mg/kg, route oral; details: rat, in vivo
[9] = The Kel values in female wistar rats.; assay type: ADME, organism-based; details: rat, in vivo
[10] = The Cmax values in female wistar rats.; assay type: ADME, organism-based; details: rat, in vivo
[11] = The half life period in female wistar rats.; assay type: ADME, organism-based; details: rat, in vivo
In short: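 Female Wistar rats (200–225 g), fasted 12 h overnight with water, fed 3 h post-dose; single 100 mg/kg oral dose as 0.5% CMC suspension. Retro-orbital blood sampled at multiple times; 0.2 mL plasma extracted, analysed by reverse-phase C18 HPLC with internal standard. Parameters by noncompartmental analysis; mean ± SD, n = 4.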

[12] = The Tmax values in female wistar rats.; assay type: ADME, organism-based; details: rat, in vivo
[13] = organism: Mus musculus; test: Percent reduction of plasma glucose after 6 days of treatment (various doses).; assay type: functional
[14] = organism: Mus musculus; test: The compound was tested for percent reduction of plasma triglyceride after 6 days of treatment.; assay type: functional; parameters: concentration or dose not given beside the values
[15] = tested on: Mus musculus; test: Percent reduction of plasma glucose (PG) after 6 days of treatment. It is the mean of standard deviation observed in plasma glucose (PG) in db/db mice at dose of 100 mg/kg/day; assay type: functional; details: route oral
[16] = tested on: Mus musculus; test: Percent reduction of plasma glucose (PG) after 6 days of treatment. It is the mean of standard deviation observed in plasma glucose (PG) in db/db mice at dose of 30 mg/kg/day; assay type: functional; details: route oral
[17] = tested on: Mus musculus; test: Percent reduction in plasma triglyceride (TG) after 6 days of treatment. It is the mean of standard deviation observed in plasma triglyceride (TG) in db/db mice at dose of 100 mg/kg/day; assay type: functional; details: route oral
[18] = tested on: Mus musculus; test: Percent reduction in plasma triglyceride (TG) after 6 days of treatment. It is the mean of standard deviation observed in plasma triglyceride (TG) in db/db mice at dose of 30 mg/kg/day; assay type: functional; details: route oral
[19] = organism: Mus musculus; test: The compound was tested for percent reduction of plasma glucose after 6 days of treatment; Not Active; assay type: functional, organism-based
[20] = organism: Mus musculus; test: The compound was tested for percent reduction of plasma triglyceride after 6 days of treatment; not active; assay type: functional, organism-based
[21] = tested on: Mus musculus; test: Percent reduction of plasma glucose (PG) after 6 days of treatment. It is the mean of standard deviation observed in plasma glucose (PG) in db/db mice at dose of 100 mg/kg/day; NA = Not Active; assay type: functional, organism-based
[22] = tested on: Mus musculus; test: Percent reduction in plasma triglyceride (TG) after 6 days of treatment. It is the mean of standard deviation observed in plasma triglyceride (TG) in db/db mice at dose of 100 mg/kg/day; NA = Not Active; assay type: functional
[23] = organism: Mus musculus; test: The compound was tested for percent reduction of plasma triglyceride after 6 days of treatment; Not Active; assay type: functional, organism-based
[24] = tested on: Mus musculus; test: Percent reduction of plasma glucose (PG) after 6 days of treatment. It is the mean of standard deviation observed in plasma glucose (PG) in db/db mice at dose of 200 mg/kg/day; assay type: functional; details: route oral
[25] = tested on: Mus musculus; test: Percent reduction in plasma triglyceride (TG) after 6 days of treatment. It is the mean of standard deviation observed in plasma triglyceride (TG) in db/db mice at dose of 200 mg/kg/day; NA = Not Active; assay type: functional, organism-based
[26] = tested on: Mus musculus; test: Percent reduction of plasma glucose (PG) after 6 days of treatment. It is the mean of standard deviation observed in plasma glucose (PG) in db/db mice at dose of 30 mg/kg/day; NA = Not Active; assay type: functional, organism-based
[27] = tested on: Mus musculus; test: Percent reduction in plasma triglyceride (TG) after 6 days of treatment. It is the mean of standard deviation observed in plasma triglyceride (TG) in db/db mice at dose of 200 mg/kg/day; assay type: functional; details: route oral
[28] = tested on: Mus musculus; test: Percent reduction in plasma triglyceride (TG) after 6 days of treatment. It is the mean of standard deviation observed in plasma triglyceride (TG) in db/db mice at dose of 30 mg/kg/day; NA = Not Active; assay type: functional, organism-based
[29] = target: T1, Peroxisome proliferator-activated receptor alpha (Homo sapiens) (UniProt Q07869); test: Compound was tested for fold transactivation of human Peroxisome proliferator activated receptor alpha at 50 uM
T1 sequence (whole entry): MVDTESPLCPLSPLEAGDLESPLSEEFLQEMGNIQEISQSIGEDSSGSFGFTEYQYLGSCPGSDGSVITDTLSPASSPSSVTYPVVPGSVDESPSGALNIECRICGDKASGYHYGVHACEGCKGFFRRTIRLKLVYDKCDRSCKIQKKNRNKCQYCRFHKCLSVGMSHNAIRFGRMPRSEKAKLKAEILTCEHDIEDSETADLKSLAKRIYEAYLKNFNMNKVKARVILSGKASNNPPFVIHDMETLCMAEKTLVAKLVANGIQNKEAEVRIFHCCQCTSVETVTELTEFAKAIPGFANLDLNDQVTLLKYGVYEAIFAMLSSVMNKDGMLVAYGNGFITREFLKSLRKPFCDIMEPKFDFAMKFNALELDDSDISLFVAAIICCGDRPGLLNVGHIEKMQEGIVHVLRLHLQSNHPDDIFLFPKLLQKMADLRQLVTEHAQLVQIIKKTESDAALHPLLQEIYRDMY

[30] = target: T1, Peroxisome proliferator-activated receptor alpha (Homo sapiens); test: The fold activation against 50 u M Peroxisome proliferator activated receptor alpha(amino acids 167-468)
[31] = target: T2, Peroxisome proliferator-activated receptor gamma (Homo sapiens) (UniProt P37231); test: The fold activation against 1 amino acids 174-475)
T2 sequence (whole entry): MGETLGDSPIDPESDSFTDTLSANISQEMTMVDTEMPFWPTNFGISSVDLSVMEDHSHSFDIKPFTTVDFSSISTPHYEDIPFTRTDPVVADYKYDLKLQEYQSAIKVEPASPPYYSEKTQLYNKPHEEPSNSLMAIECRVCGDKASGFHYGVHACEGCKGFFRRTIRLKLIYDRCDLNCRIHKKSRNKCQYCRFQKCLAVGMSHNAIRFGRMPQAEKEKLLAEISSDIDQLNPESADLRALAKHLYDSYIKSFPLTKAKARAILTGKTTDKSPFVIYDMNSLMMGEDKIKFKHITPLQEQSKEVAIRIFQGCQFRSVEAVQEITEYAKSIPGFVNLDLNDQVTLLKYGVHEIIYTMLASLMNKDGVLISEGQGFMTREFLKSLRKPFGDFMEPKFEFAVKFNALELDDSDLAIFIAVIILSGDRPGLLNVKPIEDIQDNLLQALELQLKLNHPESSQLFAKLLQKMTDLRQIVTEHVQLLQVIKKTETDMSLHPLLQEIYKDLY

## Cc1c(C)c2c(c(C)c1OCc1ccccc1)C(CN1CCC[C@H]1COc1ccc(/C=C3\SC(=O)NC3=O)cc1)C(C)(C)O2 (stereo not given in full)
[1]
  half-life: 13.1 h
[2]
  Tmax: 3.5 h
[3]
  AUC(0-inf): 23600 ng·h/mL
[4]
  AUC(0-t): 15500 ng·h/mL
[5]
  Cmax: 1250 ng/mL
[6]
  AUC: 23600 ng·h/mL
[7]
  AUC: 15500 ng·h/mL
[8]
  k el: 1.39e-05 s⁻¹
[9]
  k el: 1.39e-05 s⁻¹
[10]
  Cmax: 1250 ng/mL
[11]
  half-life: 13.1 h
[12]
  Tmax: 3.5 h
[13]
  Reduction: 66% and 40%
[14]
  Reduction: 52% and 38%
[15]
  PG: 66%
[16]
  PG: 40%
[17]
  TG: 52%
[18]
  TG: 38%

## Cc1oc2c(C)c(C)c(OCc3ccccc3)c(C)c2c1CN1CCC[C@@H](Oc2ccc(/C=C3\SC(=O)NC3=O)cc2)C1
[19]
  Reduction: inactive
[20]
  Reduction: inactive
[21]
  PG: inactive
[22]
  TG: inactive

## Cc1oc2c(C)c(C)c(OCc3ccccc3)c(C)c2c1CN1CCC[C@H]1COc1ccc(CC2SC(=O)NC2=O)cc1 (stereo not given in full)
[21]
  PG: inactive
[22]
  TG: inactive

## Cc1oc2c(C)c(C)c(O)c(C)c2c1CN1CCC[C@@H](Oc2ccc(/C=C3\SC(=O)NC3=O)cc2)C1
[13]
  Reduction: 22%
[23]
  Reduction: inactive
[15]
  PG: 22%
[22]
  TG: inactive

## Cc1c(C)c2c(c(C)c1OCc1ccccc1)C(CN1CCC[C@H]1COc1ccc(/C=C3\SC(=O)NC3=O)cc1)C(C)(C)O2.O=C(O)/C=C\C(=O)O (stereo not given in full)
[1]
  half-life: 10.1 h
[2]
  Tmax: 5 h
[3]
  AUC(0-inf): 65000 ng·h/mL
[4]
  AUC(0-t): 53800 ng·h/mL
[5]
  Cmax: 4300 ng/mL
[8]
  k el: 1.94e-05 s⁻¹
[16]
  PG: 45%
[18]
  TG: 42%

## Cc1c(C)c2c(c(C)c1OCc1ccccc1)C(CN1CCC[C@H]1COc1ccc(CC3SC(=O)NC3=O)cc1)C(C)(C)O2 (stereo not given in full)
[13]
  Reduction: 48% and 37%
[14]
  Reduction: 31% and 22%
[15]
  PG: 48%
[16]
  PG: 37%
[17]
  TG: 31%
[18]
  TG: 22%

## Cc1c(C)c2c(c(C)c1O)C(COc1ccc(/C=C3\SC(=O)NC3=O)cc1)C(C)(C)O2 (stereo not given)
[13]
  Reduction: 11%
[20]
  Reduction: inactive
[24]
  PG: 11%
[25]
  TG: inactive

## Cc1c(C)c2c(c(C)c1OCc1ccccc1)C(CN1CCC[C@H]1COc1ccc(CC3SC(=O)NC3=O)cc1)C(C)(C)O2.O=C(O)/C=C\C(=O)O (stereo not given in full)
[16]
  PG: 24%
[18]
  TG: 64%

## Cc1c(C)c2c(c(C)c1O)CCC(C)(COc1ccc(CC3SC(=O)NC3=O)cc1)O2 (stereo not given) [TROGLITAZONE]
[1]
  half-life: 4.01 h
[2]
  Tmax: 2.25 h
[3]
  AUC(0-inf): 27400 ng·h/mL
[4]
  AUC(0-t): 25900 ng·h/mL
[5]
  Cmax: 5470 ng/mL
[6]
  AUC: 27400 ng·h/mL
[7]
  AUC: 25900 ng·h/mL
[8]
  k el: 5.56e-05 s⁻¹
[9]
  k el: 5.56e-05 s⁻¹
[10]
  Cmax: 5470 ng/mL
[11]
  half-life: 4.01 h
[12]
  Tmax: 2.25 h
[13]
  Reduction: 26%
[14]
  Reduction: 50%
[24]
  PG: 26%
[26]
  PG: inactive
[27]
  TG: 50%
[28]
  TG: inactive
[29]
  Transactivation: 1.12 fold

## Cc1c(C)c2c(c(C)c1OCc1ccccc1)C(CN1CCC[C@@H](Oc3ccc(/C=C4\SC(=O)NC4=O)cc3)C1)C(C)(C)O2 (stereo not given in full)
[19]
  Reduction: inactive
[14]
  Reduction: 52%
[21]
  PG: inactive
[17]
  TG: 52%

## Cc1c(C)c2c(c(C)c1O)C(CN1CCC[C@H]1COc1ccc(CC3SC(=O)NC3=O)cc1)C(C)(C)O2 (stereo not given in full)
[13]
  Reduction: 37% and 28%
[14]
  Reduction: 33% and 29%
[15]
  PG: 37%
[16]
  PG: 28%
[17]
  TG: 33%
[18]
  TG: 29%
[30]
  Fold activation: 0.46
[31]
  Fold activation: 1.21
[29]
  Transactivation: 0.46 fold
